# In ChEMBL document CHEMBL1134407, “Novel seco cyclopropa[c]pyrrolo[3,2-e]indole bisalkylators bearing a 3,3'-arylenebisacryloyl group as a linker” (J Med Chem, 2001):
# Tests used:
# HeLa = assay: Inhibitory activity against HeLaS3 human uterine cervix carcinoma cells; format: functional, cell-based
# In short: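 HeLaS3 human uterine cervix carcinoma cells were exposed to the drug. The value is the drug concentration that inhibits cell growth by 50%.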
# Mus musculus [1] = organism: Mus musculus; assay: Percentage change in body weight; format: functional
# Mus musculus [2] = organism: Mus musculus; assay: Percentage tumor growth inhibition as compared with the untreated group; format: functional; parameters: concentration or dose not given beside the values
# Homo sapiens [3] = assay: Antitumor activity against human colon CX-1 tumor Xenografts in Athymic mice at a dose of 15.6 micro g/kg; format: functional
# In short: (§1)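 Athymic mice bearing human colon CX-1 tumour xenografts. Dose given in µg/kg. Read-out is percent tumour growth inhibition (TGI) relative to the untreated group.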
# Homo sapiens [4] = assay: Antitumor activity against human colon CX-1 tumor Xenografts in Athymic mice at a dose of 7.81 micro g/kg; format: functional; in short: as §1
# Mus musculus [5] = organism: Mus musculus; assay: Ratio between maximum dose within 10% body weight loss to tumor growth inhibition; format: functional
# Homo sapiens [6] = assay: Antitumor activity against human colon CX-1 tumor Xenografts in Athymic mice at a dose of 9180 micro g/kg; format: functional
# In short: (§2)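 Athymic mice carried implanted human colon CX-1 tumor xenografts. Each line gives the dose in μg/kg. Read-out is percentage tumor growth inhibition relative to the untreated group.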
# DLD-1 = assay: Cytotoxicity against human cancer cell lines DLD-1 of colon.; format: functional, cell-based
# [7] = system: KATO III stomach cancer cell line; assay: Cytotoxicity against human cancer cell lines KATO III (gastric); format: functional, cell-based
# [8] = Cytotoxicity against human cancer cell lines SBC-3 /ADR of lung (adriamycin resistant); format: functional, cell-based
# SBC-3 = assay: Cytotoxicity against human cancer cell lines SBC-3 of lung; format: functional, cell-based
# ZR-75-1 = assay: Cytotoxicity against human cancer cell lines ZR-75-1 of breast.; format: functional, cell-based
# A2780 = assay: Cytotoxicity against human cancer cell lines A2780 (ovarian); format: functional, cell-based
# Homo sapiens [9] = assay: Antitumor activity against human colon CX-1 tumor Xenografts in Athymic mice at a dose of 3.91 micro g/kg; format: functional; in short: as §2
# PC-3 = assay: Cytotoxicity against human cancer cell lines PC-3 of lung; format: functional, cell-based
# [10] = Homo sapiens, HeLa, read-out: IC50
SMILES,Body weight change (Mus musculus [1]) [%],IC50 (HeLa; [10]) [ng/mL],Inhibition (Mus musculus [2]) [%],Ratio (Mus musculus [5]),also measured
CCc1c(/C=C/C(=O)N2C[C@@H](CCl)c3c2cc(O)c2[nH]c(C(F)(F)F)c(C(=O)OC)c32)ccc(/C=C/C(=O)N2C[C@@H](CCl)c3c2cc(O)c2[nH]c(C(F)(F)F)c(C(=O)OC)c32)c1CC,,,,,IC50 (HeLa; hela): 0.00138 ng/mL
COC(=O)c1c(C(F)(F)F)[nH]c2c(O)cc3c(c12)[C@H](CCl)CN3C(=O)/C=C/c1c2ccccc2c(/C=C/C(=O)N2C[C@@H](CCl)c3c2cc(O)c2[nH]c(C(F)(F)F)c(C(=O)OC)c32)c2ccccc12,-18,1.51,75,,
COC(=O)c1c(C(F)(F)F)[nH]c2c(O)cc3c(c12)[C@H](CCl)CN3C(=O)/C=C/c1ccc(/C=C/C(=O)N2C[C@@H](CCl)c3c2cc(O)c2[nH]c(C(F)(F)F)c(C(=O)OC)c32)c2c(OC)ccc(OC)c12,,0.00934,,,
Cc1c[nH]c2c(O)cc3c(c12)[C@H](CCl)CN3C(=O)c1cc2cc(NC(=O)Nc3ccc4[nH]c(C(=O)N5C[C@@H](CCl)c6c5cc(O)c5[nH]cc(C)c65)cc4c3)ccc2[nH]1 [BIZELESIN],-3,,90,8.4,Inhibition (Homo sapiens [3]): 56%; Inhibition (Homo sapiens [4]): 53%
COC(=O)c1c(C(F)(F)F)[nH]c2c(O)cc3c(c12)[C@H](CCl)CN3C(=O)c1cc2cc(-c3ccc4[nH]c(C(=O)N5C[C@@H](CCl)c6c5cc(O)c5[nH]c(C(F)(F)F)c(C(=O)OC)c65)cc4c3)ccc2[nH]1,1,,84,3.3,IC50 (HeLa; hela): 0.0049 ng/mL
COC(=O)c1c(C(F)(F)F)[nH]c2c(O)cc3c(c12)[C@H](CCl)CN3C(=O)/C=C/c1ccc(-c2ccc(/C=C/C(=O)N3C[C@@H](CCl)c4c3cc(O)c3[nH]c(C(F)(F)F)c(C(=O)OC)c43)cn2)nc1,4,0.0198,88,3.6,
COC(=O)c1c(C(F)(F)F)[nH]c2c(O)cc3c(c12)[C@H](CCl)CN3C(=O)/C=C/c1ccc(/C=C/C(=O)N2C[C@@H](CCl)c3c2cc(O)c2[nH]c(C(F)(F)F)c(C(=O)OC)c32)c(OC)c1OC,-1,,89,4.6,IC50 (HeLa; hela): 0.00158 ng/mL
COC(=O)c1c(C(F)(F)F)[nH]c2c(O)cc3c(c12)[C@H](CCl)CN3C(=O)/C=C/c1ccc(/C=C/C(=O)N2C[C@@H](CCl)c3c2cc(O)c2[nH]c(C(F)(F)F)c(C(=O)OC)c32)c2cc3ccccc3cc12,-6,3.25,82,3.5,
CO[C@@]12[C@H](COC(N)=O)C3=C(C(=O)C(C)=C(N)C3=O)N1C[C@@H]1N[C@@H]12 [MITOMYCIN],,,,,Inhibition (Homo sapiens [6]): 65%
COC(=O)c1c(C(F)(F)F)[nH]c2c(O)cc3c(c12)[C@H](CCl)CN3C(=O)/C=C/c1cc(OC)c(/C=C/C(=O)N2C[C@@H](CCl)c3c2cc(O)c2[nH]c(C(F)(F)F)c(C(=O)OC)c32)cc1OC,3,9.71,81,>6.5,
COc1cccc2c1C(=O)c1c(O)c3c(c(O)c1C2=O)C[C@@](O)(C(=O)CO)C[C@@H]3O[C@H]1C[C@H](N)[C@H](O)[C@H](C)O1 [DOXORUBICIN],,,,,"IC50 (DLD-1): 136 ng/mL; IC50 [7]: 905 ng/mL; IC50 [8]: 129 ng/mL; IC50 (SBC-3; Homo sapiens, SBC-3, read-out: IC50): 11.2 ng/mL; IC50 (ZR-75-1; Homo sapiens, ZR-75-1, read-out: IC50): 6.39 ng/mL; IC50 (A2780; Homo sapiens, A2780, read-out: IC50): 12.1 ng/mL"
COC(=O)c1c(C(F)(F)F)[nH]c2c(O)cc3c(c12)[C@H](CCl)CN3C(=O)/C=C/c1ccc(/C=C/C(=O)N2C[C@@H](CCl)c3c2cc(O)c2[nH]c(C(F)(F)F)c(C(=O)OC)c32)c2ccccc12,3,0.011,85,7.4,
COC(=O)c1c(C(F)(F)F)[nH]c2c(O)cc3c(c12)[C@H](CCl)CN3C(=O)/C=C/c1ccc(/C=C/C(=O)N2C[C@@H](CCl)c3c2cc(O)c2[nH]c(C(F)(F)F)c(C(=O)OC)c32)c2c1C(=O)c1ccccc1C2=O,-4,0.523,84,6.6,
COC(=O)c1c(C(F)(F)F)[nH]c2c(O)cc3c(c12)[C@H](CCl)CN3C(=O)/C=C/c1cccc(/C=C/C(=O)N2C[C@@H](CCl)c3c2cc(O)c2[nH]c(C(F)(F)F)c(C(=O)OC)c32)c1,-5,54.6,91,,
COC(=O)c1c(C(F)(F)F)[nH]c2c(O)cc3c(c12)[C@H](CCl)CN3C(=O)/C=C/c1cccc(-c2ccc(-c3cccc(/C=C/C(=O)N4C[C@@H](CCl)c5c4cc(O)c4[nH]c(C(F)(F)F)c(C(=O)OC)c54)c3)cc2)c1,,> 100,,,
COC(=O)c1c(C(F)(F)F)[nH]c2c(O)cc3c(c12)[C@H](CCl)CN3C(=O)/C=C/c1ccc(/C=C/C(=O)N2C[C@@H](CCl)c3c2cc(O)c2[nH]c(C(F)(F)F)c(C(=O)OC)c32)c2c1OCO2,-2,0.00595,90,13.3,
COC(=O)c1c(C(F)(F)F)[nH]c2c(O)cc3c(c12)[C@H](CCl)CN3C(=O)/C=C/c1ccc(-c2ccc(/C=C/C(=O)N3C[C@@H](CCl)c4c3cc(O)c3[nH]c(C(F)(F)F)c(C(=O)OC)c43)cc2)cc1,4,0.141,83,3.7,
COC(=O)c1c(C(F)(F)F)[nH]c2c(O)cc3c(c12)[C@H](CCl)CN3C(=O)/C=C/c1ccc(/C=C/C(=O)N2C[C@@H](CCl)c3c2cc(O)c2[nH]c(C(F)(F)F)c(C(=O)OC)c32)cc1,-5,,89,30.7,Inhibition (Homo sapiens [9]): 77%; IC50 (DLD-1): 0.0149 ng/mL; IC50 (PC-3): 0.148 ng/mL; IC50 [7]: 0.816 ng/mL; IC50 (HeLa; hela): 0.00274 ng/mL; IC50 [8]: 0.00349 ng/mL; IC50 (SBC-3; sbc-3): 0.00122 ng/mL; Inhibition (Homo sapiens [4]): 83%; IC50 (ZR-75-1; zr-75-1): 0.00463 ng/mL; IC50 (A2780; a2780): 0.000397 ng/mL
COC(=O)c1c(C(F)(F)F)[nH]c2c(O)cc3c(c12)[C@H](CCl)CN3C(=O)/C=C/c1ccccc1/C=C/C(=O)N1C[C@@H](CCl)c2c1cc(O)c1[nH]c(C(F)(F)F)c(C(=O)OC)c21,-6,87.6,70,,
COC(=O)c1c(C(F)(F)F)[nH]c2c(O)cc3c(c12)[C@H](CCl)CN3C(=O)/C=C/c1ccc(-c2ccc(-c3ccc(/C=C/C(=O)N4C[C@@H](CCl)c5c4cc(O)c4[nH]c(C(F)(F)F)c(C(=O)OC)c54)cc3)cc2)cc1,-11,48.3,84,,
COC(=O)c1c(C(F)(F)F)[nH]c2c(O)cc3c(c12)[C@H](CCl)CN3C(=O)/C=C/c1ccc(/C=C/C(=O)N2C[C@@H](CCl)c3c2cc(O)c2[nH]c(C(F)(F)F)c(C(=O)OC)c32)c2c1OCCO2,3,,91,9,IC50 (HeLa; hela): 0.00276 ng/mL
